pIC50: −log10 of the molar value.
How the values were obtained:
[1] = Drug metabolism in human liver microsomes assessed as oxidation at acrylate groups; type: ADME
[2] = Intrinsic clearance in mouse liver microsomes; type: ADME; details: read-out: CLH
[3] = Clearance in balb/c mouse at 5 mg/kg, iv by liquid chromatography-tandem mass spectrometry; type: ADME, organism-based; details: in vivo
Method in brief: (§1)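 Rodent PK in male balb/c mice and male Wistar rats; plasma drug levels by LC-MS/MS. Mouse oral dosing at 20 mg/kg, with compounds given as a 0.5% methylcellulose/0.5% Tween 80 suspension or as solutions (PEG300/D5W, or ethanol/PEG300 with Solutol or D5W), depending on compound.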

Cytochrome P450 2D6 = Cytochrome P450 2D6 (Homo sapiens, UniProt P10635); test: Inhibition of CYP2D6 (unknown origin); type: ADME
[4] = Intrinsic clearance in human liver microsomes; type: ADME; details: read-out: CLH
[5] = target: Epidermal growth factor receptor (Homo sapiens, UniProt P00533, L858R/T790M); test: Inhibition of EGFR L858R/T790M mutant phosphorylation in human patient derived H1975 cells incubated for 3 hrs by ELISA method; type: cell-based
[6] = Drug metabolism in rat liver microsomes assessed as oxidation at 7-methyl groups; type: ADME
[7] = Oral bioavailability in balb/c mouse at 20 mg/kg by liquid chromatography-tandem mass spectrometry; type: ADME, organism-based; details: in vivo; method in brief: as §1
[8] = Inhibition of EGFR E746 to A750 deletion mutant phosphorylation in human patient derived HCC827 cells incubated for 3 hrs by ELISA method; type: cell-based; details: HCC827, 3 h
Method in brief: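 HCC827 cells plated at 7500/well in 5% FBS/RPMI and left overnight at 37 °C. Then 3 h with a 12-point compound dilution series, no EGF stimulation. Lysed in Triton/protease/phosphatase-inhibitor buffer. Phospho-EGFR (Y1173) read by sandwich ELISA: anti-EGFR capture, anti-phospho-EGFR, anti-rabbit-HRP, chemiluminescence. IC50 from at least duplicates.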

[9] = target: Epidermal growth factor receptor (Homo sapiens, UniProt P00533); test: Inhibition of wild type EGFR phosphorylation in human HaCaT cells incubated for 3 hrs by ELISA method; type: cell-based
[10] = Drug metabolism in mouse liver microsomes assessed as oxidation at acrylate groups; type: ADME
Cytochrome P450 3A4 = Cytochrome P450 3A4 (Homo sapiens, UniProt P08684); test: Inhibition of CYP3A4 (unknown origin); type: ADME
[11] = Drug metabolism in mouse liver microsomes assessed as oxidation at 7-methyl groups; type: ADME
Cytochrome P450 2C9 = Cytochrome P450 2C9 (Homo sapiens, UniProt P11712); test: Inhibition of CYP2C9 (unknown origin); type: ADME
[12] = AUC in balb/c mouse at 20 mg/kg, po by liquid chromatography-tandem mass spectrometry; type: ADME, organism-based; details: in vivo; method in brief: as §1
[13] = Glutathione reactivity assessed as GSH adduct formation incubated for 1 hr using 10 mM glutathione
Method in brief: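 Compound incubated 1 h with 10 mM glutathione; GSH adduct formation measured.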

[14] = target: Epidermal growth factor receptor (Homo sapiens, UniProt P00533, L858R); test: Inhibition of EGFR L858R mutant phosphorylation in human patient derived H3255 cells incubated for 3 hrs by ELISA method; type: cell-based
[15] = Drug metabolism in rat liver microsomes assessed as oxidation at acrylate groups; type: ADME
[16] = Aqueous solubility of the compound at pH 6.8; type: physicochemical
[17] = Drug metabolism in human liver microsomes assessed as oxidation at 7-methyl groups; type: ADME
[18] = Volume of distribution at steady state in Wistar rat at 3 mg/kg, iv by liquid chromatography-tandem mass spectrometry; type: ADME, organism-based; details: in vivo, read-out: Vdss
Method in brief: (§2)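 Male animals (balb/c mice or Wistar rats) were used. Compound levels in plasma were measured by LC-MS/MS.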

Homo sapiens [19] = species: Homo sapiens; test: Antitumor activity in NSCLC patient assessed as disease control rate; type: functional
[20] = Clearance in balb/c mouse at 5 mg/kg, iv by liquid chromatography-tandem mass spectrometry relative to liver blood flow; type: ADME, organism-based; details: in vivo
[21] = Mean residence time in balb/c mouse at 5 mg/kg, iv by liquid chromatography-tandem mass spectrometry; type: ADME, organism-based; details: in vivo
[22] = Time duration during which free plasma concentration stays above in-vitro IC50 level in human NCI-H1975 cells xenografted Foxn1 nude mouse at 50 mg/kg, po qd for 5 days; type: ADME, organism-based; details: in vivo, 120 h
Method in brief: (§3)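 H1975 xenografts in Foxn1 nude mice, oral dosing once daily for 5 days. Plasma sampled after the last dose on day 5, at 30 min, 3 h, 7 h and 24 h. Free drug exposure was compared with in vitro cellular IC50 across the dosing interval.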

[23] = Oral bioavailability in Wistar rat at 10 mg/kg by liquid chromatography-tandem mass spectrometry; type: ADME, organism-based; details: in vivo; method in brief: as §1
[24] = Antitumor activity against human NCI-H1975 cells xenografted in Foxn1 nude mouse assessed as reduction in tumor volume at 50 mg/kg, po qd for 5 days relative to untreated control; type: functional
Method in brief: (§4)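 Female Foxn1 nude mice, H1975 cells inoculated subcutaneously. Randomized into groups once tumors reached 150−200 mm³, then dosed by oral gavage once daily for 5 days in 0.5% MC/0.5% Tween80 suspension (10 μL/g). Tumor volumes by caliper, (length × width × width)/2. %T/C = 100 × ΔT/ΔC, or % regression = 100 × ΔT/T_initial when ΔT < 0. Body weight recorded daily.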

[25] = Time duration during which free plasma concentration stays above in-vitro IC50 level in human NCI-H1975 cells xenografted Foxn1 nude mouse at 25 mg/kg, po qd for 5 days; type: ADME, organism-based; details: in vivo, 120 h; method in brief: as §3
[26] = AUC in Wistar rat at 3 mg/kg, iv by liquid chromatography-tandem mass spectrometry; type: ADME, organism-based; details: in vivo
[27] = AUC in balb/c mouse at 5 mg/kg, iv by liquid chromatography-tandem mass spectrometry; type: ADME, organism-based; details: in vivo
[28] = Antitumor activity against human NCI-H1975 cells xenografted in Foxn1 nude mouse assessed as reduction in tumor volume at 25 mg/kg, po qd for 5 days relative to untreated control; type: functional; method in brief: as §4
[29] = Mean residence time in Wistar rat at 3 mg/kg, iv by liquid chromatography-tandem mass spectrometry; type: ADME, organism-based; details: in vivo
[30] = AUC in Wistar rat at 10 mg/kg, po by liquid chromatography-tandem mass spectrometry; type: ADME, organism-based; details: in vivo; method in brief: as §1
[31] = Tmax in Wistar rat at 10 mg/kg, po by liquid chromatography-tandem mass spectrometry; type: ADME, organism-based; details: in vivo; method in brief: as §1
[32] = Tmax in balb/c mouse at 20 mg/kg, po by liquid chromatography-tandem mass spectrometry; type: ADME, organism-based; details: in vivo; method in brief: as §1
[33] = Cmax in balb/c mouse at 20 mg/kg, po by liquid chromatography-tandem mass spectrometry; type: ADME, organism-based; design: dose 20 mg/kg, route oral; details: in vivo; method in brief: as §1
Homo sapiens [34] = species: Homo sapiens; test: Antitumor activity in NSCLC patient assessed as response rate; type: functional
[35] = Clearance in Wistar rat at 3 mg/kg, iv by liquid chromatography-tandem mass spectrometry; type: ADME, organism-based; details: in vivo; method in brief: as §1
Mus musculus [36] = test: Toxicity in human NCI-H1975 cells xenografted Foxn1 nude mouse assessed as change in body weight at 25 mg/kg, po qd for 5 days (reference value: […]); type: organism-based; details: in vivo, 120 h
[37] = Cmax in Wistar rat at 10 mg/kg, po by liquid chromatography-tandem mass spectrometry; type: ADME, organism-based; design: dose 10 mg/kg, route oral; details: in vivo; method in brief: as §1
[38] = Volume of distribution at steady state in balb/c mouse at 5 mg/kg, iv by liquid chromatography-tandem mass spectrometry; type: ADME, organism-based; details: in vivo, read-out: Vdss; method in brief: as §2
[39] = Clearance in Wistar rat at 3 mg/kg, iv by liquid chromatography-tandem mass spectrometry relative to liver blood flow; type: ADME, organism-based; details: in vivo
Mus musculus [40] = test: Toxicity in human NCI-H1975 cells xenografted Foxn1 nude mouse assessed as change in body weight at 50 mg/kg, po qd for 5 days (reference value: […]); type: organism-based; details: in vivo, 120 h

Chain of Cytochrome P450 2C9 (P11712 whole entry): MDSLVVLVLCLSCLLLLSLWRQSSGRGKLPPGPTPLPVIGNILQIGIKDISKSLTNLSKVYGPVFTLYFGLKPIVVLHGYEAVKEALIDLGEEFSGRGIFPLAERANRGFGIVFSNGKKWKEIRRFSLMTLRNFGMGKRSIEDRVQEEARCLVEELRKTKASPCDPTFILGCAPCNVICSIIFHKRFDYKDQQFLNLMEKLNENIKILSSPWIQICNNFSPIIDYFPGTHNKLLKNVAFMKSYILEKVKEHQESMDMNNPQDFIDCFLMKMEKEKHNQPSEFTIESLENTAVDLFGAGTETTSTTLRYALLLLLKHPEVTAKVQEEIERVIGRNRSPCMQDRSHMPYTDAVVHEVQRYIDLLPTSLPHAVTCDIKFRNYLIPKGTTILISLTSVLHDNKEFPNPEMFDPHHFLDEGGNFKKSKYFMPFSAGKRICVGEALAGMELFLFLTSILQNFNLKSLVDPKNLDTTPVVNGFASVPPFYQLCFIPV
Chain of Cytochrome P450 2D6 (P10635 whole entry): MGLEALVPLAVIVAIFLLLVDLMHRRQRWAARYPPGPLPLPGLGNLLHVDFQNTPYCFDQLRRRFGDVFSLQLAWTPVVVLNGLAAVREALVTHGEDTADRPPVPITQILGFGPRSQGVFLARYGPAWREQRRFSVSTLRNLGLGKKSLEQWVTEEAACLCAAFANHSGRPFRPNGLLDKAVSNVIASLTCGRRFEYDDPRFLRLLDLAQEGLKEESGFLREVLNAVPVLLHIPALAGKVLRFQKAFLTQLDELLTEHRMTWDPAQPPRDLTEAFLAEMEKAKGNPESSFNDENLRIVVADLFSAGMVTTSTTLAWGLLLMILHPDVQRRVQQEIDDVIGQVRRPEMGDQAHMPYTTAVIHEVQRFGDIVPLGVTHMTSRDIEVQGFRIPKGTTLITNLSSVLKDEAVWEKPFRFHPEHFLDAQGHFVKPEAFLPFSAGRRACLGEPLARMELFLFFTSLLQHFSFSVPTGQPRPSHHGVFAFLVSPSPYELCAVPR
Chain of Cytochrome P450 3A4 (P08684 whole entry): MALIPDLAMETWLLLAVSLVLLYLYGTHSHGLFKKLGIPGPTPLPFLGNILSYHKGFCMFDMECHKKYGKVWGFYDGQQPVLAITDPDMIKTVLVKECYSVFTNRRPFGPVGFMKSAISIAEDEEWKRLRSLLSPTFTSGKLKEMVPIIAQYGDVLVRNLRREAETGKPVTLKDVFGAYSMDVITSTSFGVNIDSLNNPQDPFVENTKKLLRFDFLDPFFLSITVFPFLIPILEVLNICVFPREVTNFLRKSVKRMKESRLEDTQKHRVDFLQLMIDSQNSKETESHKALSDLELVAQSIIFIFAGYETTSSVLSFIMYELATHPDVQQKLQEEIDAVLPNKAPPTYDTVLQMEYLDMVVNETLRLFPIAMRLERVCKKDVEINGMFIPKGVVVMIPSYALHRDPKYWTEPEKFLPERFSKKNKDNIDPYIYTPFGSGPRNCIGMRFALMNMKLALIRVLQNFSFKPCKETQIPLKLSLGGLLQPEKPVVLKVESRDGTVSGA
Chain of Epidermal growth factor receptor (Homo sapiens, UniProt P00533, L858R/T790M) (P00533 25-1210 T790M/L858R limits assumed): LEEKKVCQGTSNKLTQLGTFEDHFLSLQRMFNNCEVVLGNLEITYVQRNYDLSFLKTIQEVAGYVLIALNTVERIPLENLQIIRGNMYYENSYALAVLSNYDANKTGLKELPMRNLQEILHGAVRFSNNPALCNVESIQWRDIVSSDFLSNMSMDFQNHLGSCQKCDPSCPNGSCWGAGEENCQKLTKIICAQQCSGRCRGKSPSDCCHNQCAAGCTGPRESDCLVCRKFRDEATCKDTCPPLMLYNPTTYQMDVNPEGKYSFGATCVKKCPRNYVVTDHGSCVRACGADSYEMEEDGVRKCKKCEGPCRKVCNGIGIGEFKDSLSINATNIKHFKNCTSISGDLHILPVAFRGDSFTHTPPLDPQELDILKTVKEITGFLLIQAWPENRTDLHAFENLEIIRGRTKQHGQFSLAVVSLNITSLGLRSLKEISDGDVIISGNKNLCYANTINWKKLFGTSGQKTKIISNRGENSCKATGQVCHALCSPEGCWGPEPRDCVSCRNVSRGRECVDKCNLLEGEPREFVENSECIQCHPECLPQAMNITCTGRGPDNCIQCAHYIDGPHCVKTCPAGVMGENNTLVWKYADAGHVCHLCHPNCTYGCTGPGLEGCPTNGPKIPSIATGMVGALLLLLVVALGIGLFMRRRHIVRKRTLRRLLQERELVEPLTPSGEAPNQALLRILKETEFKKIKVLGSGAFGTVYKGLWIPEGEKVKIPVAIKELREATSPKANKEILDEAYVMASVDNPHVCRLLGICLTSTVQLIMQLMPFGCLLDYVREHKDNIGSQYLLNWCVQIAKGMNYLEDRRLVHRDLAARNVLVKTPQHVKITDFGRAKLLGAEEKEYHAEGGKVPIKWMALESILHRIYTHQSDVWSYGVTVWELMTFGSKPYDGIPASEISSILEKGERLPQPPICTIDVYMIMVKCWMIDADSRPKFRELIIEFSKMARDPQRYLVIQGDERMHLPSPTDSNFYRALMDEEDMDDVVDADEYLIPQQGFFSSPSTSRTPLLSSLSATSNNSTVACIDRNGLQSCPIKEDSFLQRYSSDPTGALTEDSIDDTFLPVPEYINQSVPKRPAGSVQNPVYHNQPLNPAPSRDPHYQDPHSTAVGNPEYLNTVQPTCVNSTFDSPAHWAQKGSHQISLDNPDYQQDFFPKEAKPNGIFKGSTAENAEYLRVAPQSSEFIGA
Chain of Epidermal growth factor receptor (Homo sapiens, UniProt P00533, L858R) (P00533 25-1210 L858R limits assumed): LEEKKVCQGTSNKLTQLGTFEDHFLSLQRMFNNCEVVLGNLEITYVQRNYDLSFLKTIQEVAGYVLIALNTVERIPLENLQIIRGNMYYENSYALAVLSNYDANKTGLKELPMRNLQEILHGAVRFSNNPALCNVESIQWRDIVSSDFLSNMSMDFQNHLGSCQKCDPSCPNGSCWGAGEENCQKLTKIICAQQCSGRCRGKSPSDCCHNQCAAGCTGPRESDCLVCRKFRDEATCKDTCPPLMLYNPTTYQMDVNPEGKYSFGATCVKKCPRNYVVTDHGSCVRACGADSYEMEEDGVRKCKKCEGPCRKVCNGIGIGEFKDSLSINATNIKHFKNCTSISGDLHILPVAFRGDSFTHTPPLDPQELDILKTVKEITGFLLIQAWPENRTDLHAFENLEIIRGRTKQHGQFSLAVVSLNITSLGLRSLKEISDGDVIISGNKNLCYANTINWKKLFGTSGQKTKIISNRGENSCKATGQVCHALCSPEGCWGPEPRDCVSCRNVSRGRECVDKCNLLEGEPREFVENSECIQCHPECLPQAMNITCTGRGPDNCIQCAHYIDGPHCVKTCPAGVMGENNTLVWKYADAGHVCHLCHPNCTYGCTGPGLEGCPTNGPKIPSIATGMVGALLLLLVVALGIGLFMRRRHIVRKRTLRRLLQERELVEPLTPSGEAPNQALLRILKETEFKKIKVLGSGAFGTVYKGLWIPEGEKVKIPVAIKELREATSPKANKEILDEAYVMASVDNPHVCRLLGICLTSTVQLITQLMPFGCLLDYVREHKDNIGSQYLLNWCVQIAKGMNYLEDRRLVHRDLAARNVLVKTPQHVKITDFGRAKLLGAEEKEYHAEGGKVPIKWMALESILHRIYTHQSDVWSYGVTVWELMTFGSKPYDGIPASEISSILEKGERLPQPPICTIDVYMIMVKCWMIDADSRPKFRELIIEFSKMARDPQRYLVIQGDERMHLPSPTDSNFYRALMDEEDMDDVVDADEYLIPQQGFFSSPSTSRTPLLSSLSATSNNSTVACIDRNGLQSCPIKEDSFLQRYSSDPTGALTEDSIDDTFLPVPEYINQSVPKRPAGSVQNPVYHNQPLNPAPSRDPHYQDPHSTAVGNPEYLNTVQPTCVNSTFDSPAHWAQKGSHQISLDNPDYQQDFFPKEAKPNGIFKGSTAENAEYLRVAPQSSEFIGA
Chain of Epidermal growth factor receptor (Homo sapiens, UniProt P00533) (P00533 whole entry): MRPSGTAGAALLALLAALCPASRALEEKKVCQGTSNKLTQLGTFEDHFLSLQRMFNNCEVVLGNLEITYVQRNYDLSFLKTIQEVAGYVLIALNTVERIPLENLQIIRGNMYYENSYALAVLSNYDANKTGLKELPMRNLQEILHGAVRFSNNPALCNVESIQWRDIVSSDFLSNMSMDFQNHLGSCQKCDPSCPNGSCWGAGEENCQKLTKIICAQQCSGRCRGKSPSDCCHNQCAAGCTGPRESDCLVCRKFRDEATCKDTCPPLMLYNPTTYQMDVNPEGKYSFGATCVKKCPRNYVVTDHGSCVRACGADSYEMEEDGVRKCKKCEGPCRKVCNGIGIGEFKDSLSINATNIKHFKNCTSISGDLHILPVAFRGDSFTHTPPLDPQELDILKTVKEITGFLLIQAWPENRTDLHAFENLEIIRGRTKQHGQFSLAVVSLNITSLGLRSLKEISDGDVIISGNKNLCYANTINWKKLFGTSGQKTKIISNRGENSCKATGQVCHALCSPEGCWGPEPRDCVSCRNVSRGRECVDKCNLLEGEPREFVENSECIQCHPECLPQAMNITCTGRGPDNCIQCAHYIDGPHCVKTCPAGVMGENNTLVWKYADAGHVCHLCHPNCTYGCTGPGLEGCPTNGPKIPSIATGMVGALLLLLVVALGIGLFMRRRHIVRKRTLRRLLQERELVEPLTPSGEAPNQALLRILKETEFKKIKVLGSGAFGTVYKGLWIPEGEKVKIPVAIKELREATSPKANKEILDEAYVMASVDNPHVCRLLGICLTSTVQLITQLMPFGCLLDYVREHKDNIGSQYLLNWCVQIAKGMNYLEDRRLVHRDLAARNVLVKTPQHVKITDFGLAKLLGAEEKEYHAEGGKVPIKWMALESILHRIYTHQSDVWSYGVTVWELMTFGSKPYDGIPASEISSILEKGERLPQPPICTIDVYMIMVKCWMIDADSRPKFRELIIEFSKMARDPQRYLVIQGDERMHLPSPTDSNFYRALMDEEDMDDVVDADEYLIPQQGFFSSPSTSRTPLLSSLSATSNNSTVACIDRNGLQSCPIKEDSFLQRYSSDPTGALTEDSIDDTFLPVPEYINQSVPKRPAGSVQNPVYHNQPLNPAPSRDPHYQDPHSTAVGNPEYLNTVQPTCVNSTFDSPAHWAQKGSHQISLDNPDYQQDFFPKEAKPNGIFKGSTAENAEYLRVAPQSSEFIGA

## C=CC(=O)N1CCCC[C@@H](n2c(NC(=O)c3cccc(C(F)(F)F)c3)nc3cccc(C)c32)C1
[1]
  Drug metabolism: Metabolite_Detected
[2]
  microsomal CLint: 245 µL/min/mg
[3]
  clearance: 3.24 L/h/kg
Cytochrome P450 2D6
  pIC50: < 4.60
[4]
  microsomal CLint: 83 µL/min/mg
[5]
  pIC50: 8.86
[6]
  Drug metabolism: Metabolite_Detected
[7]
  bioavailability: 6%
[8]
  pIC50: 8.41
[9]
  pIC50: 6.60
[10]
  Drug metabolism: Metabolite_Detected
Cytochrome P450 3A4
  pIC50: 5.46
[11]
  Drug metabolism: Metabolite_Detected
Cytochrome P450 2C9
  pIC50: 5.47
[12]
  AUC: 0.808 µM·h
[13]
  Drug metabolism: < 5%
[14]
  pIC50: 7.83
[15]
  Drug metabolism: Metabolite_Detected
[16]
  solubility: < 2 µM
[17]
  Drug metabolism: Metabolite_Detected

## Cc1cc(C(=O)Nc2nc3cccc(Cl)c3n2[C@@H]2CCCCN(C(=O)/C=C/CN(C)C)C2)ccn1 [NAZARTINIB]
[18]
  Vd: 2.4 L/kg
Homo sapiens [19]
  Activity: 93%
[20]
  CL: 35%
[21]
  MRT: 1.5 h
[2]
  microsomal CLint: 66 µL/min/mg
[3]
  clearance: 1.9 L/h/kg
[22]
  Time: <= 14 hr
Cytochrome P450 2D6
  pIC50: 5.15
[23]
  bioavailability: 55%
[4]
  microsomal CLint: 34 µL/min/mg
[24]
  T/C: -72%
[7]
  bioavailability: 60%
[8]
  pIC50: 8.82
[25]
  Time: <= 14 hr
[26]
  AUC: 6.53 µM·h
[27]
  AUC: 5.34 µM·h
[28]
  T/C: -32%
[29]
  MRT: 2.6 h
Cytochrome P450 3A4
  pIC50: < 4.60
[30]
  AUC: 12 µM·h
[31]
  Tmax: 3 h
[32]
  Tmax: 0.83 h
[33]
  Cmax: 2.94 µM
Homo sapiens [34]
  Activity: 60%
Cytochrome P450 2C9
  pIC50: < 4.60
[12]
  AUC: 12.8 µM·h
[35]
  clearance: 0.942 L/h/kg
Mus musculus [36]
  Activity: 5.3%
[37]
  Cmax: 0.987 µM
[38]
  Vd: 2.8 L/kg
[16]
  solubility: > 175 µM
[39]
  CL: 30%
Mus musculus [40]
  Activity: 3.8%

— ChEMBL document CHEMBL3860038, “Discovery of (R,E)-N-(7-Chloro-1-(1-[4-(dimethylamino)but-2-enoyl]azepan-3-yl)-1H-benzo[d]imidazol-2-yl)-2-methylisonicotinamide (EGF816), a Novel, Potent, and WT Sparing Covalent Inhibitor of Oncogenic (L858R, ex19del) and Resistant (T790M) EGFR Mutants for the Treatment of EGFR Mutant …” (J Med Chem, 2016)
